The results in this text go back to ChEMBL document CHEMBL4665652, “Discovery of novel quinoline sulphonamide derivatives as potent, selective and orally active RORγ inverse agonists” (Bioorg Med Chem Lett, 2019).

Where only a bound is given, the exact number is not on record here.

The nature of data set [1]: Stability in human microsomes assessed as unbound intrinsic clearance. The class given is ADME, Microsome. Put shortly:
(§1)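 Unbound intrinsic clearance measured in human and mouse liver microsomes, expressed in L/h/kg. Values are geometric means of at least two separate runs.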

Data set [2] can be described thus: Stability in mouse microsomes assessed as unbound intrinsic clearance. The class given is ADME, Microsome. Put shortly:
as §1

For data set [3], the target named is T1, Nuclear receptor ROR-gamma (Homo sapiens, UniProt P51449).
T1 sequence (P51449 whole entry): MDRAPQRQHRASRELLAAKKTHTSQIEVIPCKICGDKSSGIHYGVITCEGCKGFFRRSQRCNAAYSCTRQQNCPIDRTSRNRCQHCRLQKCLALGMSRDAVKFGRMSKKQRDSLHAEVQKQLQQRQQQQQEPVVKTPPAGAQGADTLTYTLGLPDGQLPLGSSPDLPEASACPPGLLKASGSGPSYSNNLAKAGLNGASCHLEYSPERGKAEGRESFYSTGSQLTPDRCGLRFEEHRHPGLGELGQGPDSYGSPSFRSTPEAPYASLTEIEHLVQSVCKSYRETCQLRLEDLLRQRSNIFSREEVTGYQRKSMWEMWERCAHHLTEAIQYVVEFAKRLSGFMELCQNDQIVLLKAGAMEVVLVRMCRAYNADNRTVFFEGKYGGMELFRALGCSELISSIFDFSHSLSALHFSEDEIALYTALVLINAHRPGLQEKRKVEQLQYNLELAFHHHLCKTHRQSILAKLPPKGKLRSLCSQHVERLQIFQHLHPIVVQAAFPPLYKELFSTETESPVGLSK
Nature of the data set: Inverse agonist activity at RORgamma in human CD4+ T cells assessed as inhibition of IL17A secretion after 72 hrs by ELISA. The class given is cell-based, CD4+ve Th. On the technique in general: An ELISA detects its analyte on a solid surface through an enzyme-linked reagent.

Data set [4] addresses T1, Nuclear receptor ROR-gamma. Put plainly: Inverse agonist activity at pSG5GAL4-DBD/LBD fused human RORgamma receptor expressed in COS7 cells co-expressing 5 copies of GAL4 response element after 18 hrs by luciferase reporter gene based assay. The format is cell-based. Background: Reporter assays use an easily measured gene product as a stand-in for the process of interest.

In the next data set the test system is Mus musculus. Put plainly: Immunosuppressive activity in po dosed PLP (139 to 151 residues)-induced experimental autoimmune encephalomyelitis mouse model assessed as incidence of disease administered twice starting from immunization relative to control. The format is functional. A digest of the protocol:
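EAE induced in mice by immunization with proteolipid protein peptide PLP139-151; ascending paralysis develops 10–12 days post-immunization. Compound dosed orally b.i.d. starting from immunization. Disease onset/incidence scored relative to control.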

For `Cc1cc(C(F)(F)F)c2cccc(OCc3c(Cl)ccc(S(=O)(=O)N4CCCCC4)c3Cl)c2n1`, the CL free stood at 233 mL/min/kg in data set [1] and 1000 mL/min/kg in data set [2].
The corresponding values for `CNC(=O)[C@@H]1CCCN1S(=O)(=O)c1ccc(Cl)c(COc2cccc3c(C(F)(F)F)cc(C)nc23)c1Cl` are 250 mL/min/kg and 1380 mL/min/kg.
A word on the EC50: it is the concentration giving half of the maximal effect. In the case of `COC[C@@H]1CCCN1S(=O)(=O)c1ccc(Cl)c(COc2cccc3c(C(F)(F)F)cc(C)nc23)c1Cl`, the CL free in data set [1] worked out at 450 mL/min/kg; in data set [2], 1620 mL/min/kg. The EC50 in data set [3] and in data set [4] was 160 nM in each case.
In the case of `CNC(=O)[C@@H]1CCCN1S(=O)(=O)c1ccc(Cl)c(COc2cccc3c(-c4nccn4C)cc(C)nc23)c1Cl`, the CL free in data set [1] turned out to be 120 mL/min/kg; in data set [2], 917 mL/min/kg. The EC50 in data set [4] is > 10000 nM.
With `CNC(=O)[C@@H]1CCCN1S(=O)(=O)c1ccc(Cl)c(COc2cccc3c(-c4ccccn4)cc(C)nc23)c1Cl`, the CL free was determined as 183 mL/min/kg in data set [1] and 733 mL/min/kg in data set [2].
With `CNC(=O)[C@@H]1CCCN1S(=O)(=O)c1ccc(Cl)c(COc2cccc3c(-c4cncn4C)cc(C)nc23)c1Cl`, the figures for the CL free in data set [1] and in data set [2] were 33 mL/min/kg and 120 mL/min/kg, respectively. In addition, the EC50 worked out at 1390 nM in data set [3] and 1510 nM in data set [4].
As for `CNC(=O)[C@@H]1CCCN1S(=O)(=O)c1ccc(Cl)c(COc2cccc3c(-n4ccnc4)cc(C(C)C)nc23)c1Cl`, the CL free stood at 33 mL/min/kg in data set [1] and 130 mL/min/kg in data set [2]. The EC50 in data set [4] turned out to be 520 nM.
In the case of `CNC(=O)[C@@H]1CCCN1S(=O)(=O)c1ccc(Cl)c(COc2cccc3c(-n4ccnc4)cc(C(F)(F)F)nc23)c1Cl`, the figures for the CL free in data set [1] and in data set [2] were 17 mL/min/kg and 130 mL/min/kg, respectively. Moreover, the EC50 in data set [3] worked out at 3320 nM; in data set [4], 170 nM.
`Cc1cc(C(F)(F)F)c2cccc(OCc3c(Cl)ccc(S(=O)(=O)N4CCCC4)c3Cl)c2n1`: the CL free in data set [1] turned out to be 233 mL/min/kg; in data set [2], 967 mL/min/kg.
Turning to `CNC(=O)[C@@H]1CCCN1S(=O)(=O)c1ccc(Cl)c(COc2cccc3c(-c4ccccc4)cc(C)nc23)c1Cl`, the EC50 in data set [3] was found to be 890 nM; in data set [4], 320 nM.
Regarding `CCc1cc(C(F)(F)F)c2cccc(OCc3c(Cl)ccc(S(=O)(=O)N4CCC[C@H]4C(=O)NC)c3Cl)c2n1`, the figures for the CL free in data set [1] and in data set [2] were 300 mL/min/kg and 1280 mL/min/kg, respectively. In addition, the 50% effective concentration (EC50) worked out at 210 nM in data set [3] and 350 nM in data set [4].
The corresponding values for `CNC(=O)[C@@H]1CCCN1S(=O)(=O)c1ccc(Cl)c(COc2cccc3c(C(F)(F)F)cc(C(C)C)nc23)c1Cl` are 500 mL/min/kg, 1630 mL/min/kg, 770 nM and 170 nM.
On to `CNC(=O)[C@@H]1CCCN1S(=O)(=O)c1ccc(Cl)c(COc2cccc3c(-n4ccnc4)cc(C)nc23)c1Cl`, for which the values for the CL free in data set [1] and in data set [2] were 33 mL/min/kg and 267 mL/min/kg, respectively. Further, the values for the 50% effective concentration (EC50) in data set [3] and in data set [4] were 3000 nM and 1360 nM, respectively.
For `CNC(=O)[C@@H]1CCCN1S(=O)(=O)c1cccc(COc2cccc3c(C(F)(F)F)cc(C)nc23)c1`, the CL free in data set [1] amounted to 50 mL/min/kg; in data set [2] it was 767 mL/min/kg. Moreover, the EC50 in data set [4] is > 10000 nM.
Consider `CCN(c1ccc(C(O)(C(F)(F)F)C(F)(F)F)cc1)S(=O)(=O)c1ccccc1`, for which the EC50 in data set [3] is 930 nM; in data set [4], 1080 nM.
Turning to `CNC(=O)[C@@H]1CCCN1S(=O)(=O)c1ccc(Cl)c(COc2cccc3c(-c4ccncc4)cc(C)nc23)c1Cl`, the CL free in data set [1] stood at 217 mL/min/kg; in data set [2], 550 mL/min/kg.
The corresponding values for `CNC(=O)[C@@H]1CCCN1S(=O)(=O)c1ccc(Cl)c(COc2cccc3c(OCc4ccccc4)cc(C(C)C)nc23)c1Cl` are 667 mL/min/kg and 1220 mL/min/kg.
On to `CNC(=O)[C@@H]1CCCN1S(=O)(=O)c1ccc(Cl)c(COc2cccc3c(-c4cccnc4)cc(C)nc23)c1Cl`, for which the figures for the CL free in data set [1] and in data set [2] were 233 mL/min/kg and 700 mL/min/kg, respectively. Further, the concentration giving a half-maximal response (EC50) in data set [3] was 1010 nM; in data set [4] it was 100 nM.
Regarding `CNC(=O)[C@@H]1CCCN1S(=O)(=O)c1ccc(Cl)c(COc2cccc3c(OCc4ccccc4)cc(C)nc23)c1Cl`, the CL free turned out to be 467 mL/min/kg in data set [1] and 1820 mL/min/kg in data set [2]. In data set [4], this compound showed an EC50 of 880 nM.
The corresponding values for `Cc1cc(C(F)(F)F)c2cccc(OCc3c(Cl)ccc(S(=O)(=O)N4CCC[C@H]4C(=O)O)c3Cl)c2n1` are 8.3 mL/min/kg, 13 mL/min/kg and 1390 nM.
In the same order, the values of `Cc1cc(C(F)(F)F)c2cccc(OCc3c(Cl)ccc(S(=O)(=O)N4C[C@@H](C)O[C@@H](C)C4)c3Cl)c2n1` are 317 mL/min/kg, 933 mL/min/kg and 220 nM.
The corresponding values for `Cc1cc(C(F)(F)F)c2cccc(OCc3c(Cl)ccc(S(=O)(=O)N4CCC(C#N)CC4)c3Cl)c2n1` are 433 mL/min/kg, 1720 mL/min/kg and 760 nM.
Turning to `CNC(=O)[C@@H]1CCCN1S(=O)(=O)c1ccc(Cl)c(COc2cccc3c(-c4ccncc4)cc(C(C)C)nc23)c1Cl`, the CL free in data set [1] stood at 333 mL/min/kg; in data set [2], 633 mL/min/kg. For the same compound, the EC50 came out at 1830 nM in data set [3] and 220 nM in data set [4].
In the same order, the values of `Cc1cc(C(F)(F)F)c2cccc(OCc3c(Cl)ccc(S(=O)(=O)N4CCC[C@H]4CO)c3Cl)c2n1` are 250 mL/min/kg, 1630 mL/min/kg, 830 nM and 960 nM.
`Cc1cc(C(F)(F)F)c2cccc(OCc3c(Cl)ccc(S(=O)(=O)N4CCC[C@H]4C(N)=O)c3Cl)c2n1`: the CL free was 167 mL/min/kg in data set [1] and 12600 mL/min/kg in data set [2]. For the same compound, the figures for the concentration giving a half-maximal response (EC50) in data set [3] and in data set [4] were 470 nM and 440 nM, respectively.
`Cc1cc(C(F)(F)F)c2cccc(OCc3c(Cl)ccc(S(=O)(=O)N4CC[C@@H](N(C)C)C4)c3Cl)c2n1`: the CL free in data set [1] was found to be 167 mL/min/kg; in data set [2] it was 867 mL/min/kg. A half-maximal response in data set [4] (EC50) required 910 nM.
In the same order, the values of `Cc1cc(C(F)(F)F)c2cccc(OCc3c(Cl)ccc(S(=O)(=O)N4CCC(CCO)CC4)c3Cl)c2n1` are 367 mL/min/kg, 1080 mL/min/kg and 390 nM.
With `CCCCCCCCc1ccc(CCC(N)(CO)CO)cc1` [FINGOLIMOD], in the data set with Mus musculus, the Activity is 0%.
